CRFBP-R2 block: antagonists of CRF-BP/CRF-R2 complex, primary screen, cell-based, HEK293, calcium dye fluorescence, uHTS; inhibition, % at 11.8 µM; CRF-induced calcium fluorescence; 0.59% of 350,000 active;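 active means inhibition of the ligand-induced calcium signal above about 50% at the single tested concentration, limit read from the data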
CRFR2-BP ag: agonists of CRF-BP/CRF-R2 complex, primary screen, cell-based, HEK293, calcium dye fluorescence, uHTS; CRF-binding protein / CRF receptor 2 complex (human); calcium dye fluorescence (FLIPR); percent of saturating CRF peptide response; activation, % at 13.2 µM; 0.46% of 350,000 active; AID 588473, 2011;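 active means activation of at least 50%, plus an integration ratio under a set limit after plate pattern correction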;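 further: plate controls were neutral control wells without compound for no effect and CRF at EC100 for full effect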
IMP-1 inhibitor: IMP-1 metallo-beta-lactamase inhibitors, primary screen, biochemical, epi-absorbance readout, Pseudomonas aeruginosa enzyme; 0.45% of 290,000 active; inhibition, % at 5.6 µM; metallo-beta-lactamase IMP-1 (Pseudomonas aeruginosa); purified IMP-1, nitrocefin hydrolysis, epi-absorbance fluorescence; AID 1556, 2009;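 active means inhibition above the mean plus 3 SD of all compounds in the same screening run, cut at about 4.5% in these data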;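 further: 0% = IMP-1 with DMSO and 100% = DMSO wells lacking enzyme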
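assay system = purified recombinant IMP-1 metallo-beta-lactamase enzyme | schedule = 15 min preincubation plus 25 min reaction at 25 °C | signal = Epi-absorbance fluorescence, 480 nm excitation, 530 nm emission | read-out basis = percent inhibition from optical density relative to buffer-blank wells | controls = IMP-1 with DMSO as 0%, enzyme-free DMSO as 100%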
TRPML3 agonist: human TRPML3 channel agonists, primary screen, cell-based, HEK293 TRPML3-YFP, Fluo-8 calcium fluorescence, 3 µM | 100% = the carbachol control signal | activation, % at 3 µM | 0.29% of 220,000 active | AID 1448, 2008;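 active means activation above its plate's cutoff, the mean activation of the plate's test wells plus 3 SD, cut at about 12% in these data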;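 further: 0% = DMSO only wells and 100% = carbachol wells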
Target sequence (Q8TDD5 whole entry, looked up): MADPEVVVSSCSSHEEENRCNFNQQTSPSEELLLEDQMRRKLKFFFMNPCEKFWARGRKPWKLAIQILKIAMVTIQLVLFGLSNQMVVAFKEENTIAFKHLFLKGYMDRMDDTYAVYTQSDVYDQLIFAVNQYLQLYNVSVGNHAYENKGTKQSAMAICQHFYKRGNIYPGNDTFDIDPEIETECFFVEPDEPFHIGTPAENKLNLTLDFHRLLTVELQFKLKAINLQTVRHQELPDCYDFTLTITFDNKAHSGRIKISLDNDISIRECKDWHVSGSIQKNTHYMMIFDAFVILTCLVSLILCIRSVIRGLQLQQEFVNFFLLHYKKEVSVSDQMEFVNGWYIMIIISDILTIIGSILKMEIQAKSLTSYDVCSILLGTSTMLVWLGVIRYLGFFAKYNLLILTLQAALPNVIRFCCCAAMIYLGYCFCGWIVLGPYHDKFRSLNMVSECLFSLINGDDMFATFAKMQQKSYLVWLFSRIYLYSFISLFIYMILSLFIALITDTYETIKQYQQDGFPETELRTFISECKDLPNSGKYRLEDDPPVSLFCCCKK
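Test system: HEK293 cells stably carrying human TRPML3-YFP; Doses: single dose, 3 µM final nominal compound, 0.3% DMSO final; Schedule: dye loading 1 h 37 °C then 30 min ambient, 125 s read; Technique: Fluo-8 calcium fluorescence; Benchmarks: high control carbachol 87 µM, low control DMSO.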
VIM-2 inhibitor: VIM-2 metallo-beta-lactamase inhibitors, primary screen, biochemical, epi-absorbance readout, Pseudomonas aeruginosa enzyme; 0.89% of 290,000 active; purified VIM-2, nitrocefin hydrolysis, epi-absorbance fluorescence; inhibition, % at 5.6 µM;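 active means inhibition above the mean of all tested compounds plus 3 SD, cutoff set per screening run, cut at about 7.5% in these data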;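 further: red hydrolysis product quenches plate fluorescence so inhibitors raise well fluorescence; 0% = enzyme with DMSO and 100% = DMSO without enzyme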
zfTRPN1 agonist: zebrafish TRPN1 channel agonists, primary screen, cell-based, HEK293, calcium fluorescence | activation, % at 3 µM | transient receptor potential cation channel N1 (TRPN1/NompC), Danio rerio | 0.18% of 220,000 active | HEK293 zebrafish TRPN1-YFP, Fluo-8 calcium fluorescence; 100% = response to 87 µM carbachol;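 active means activation above its plate's cutoff, the mean activation of test wells on that plate plus 3 SD, cut at about 19% in these data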;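 further: 0% = DMSO alone and 100% = 87 µM carbachol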
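Material: zebrafish TRPN1-YFP in HEK293 cells. Doses: one dose of 3 µM, 0.3% DMSO. Incubation: dye 1 h 37 °C plus 30 min RT. Measured by: intracellular calcium fluorescence with Fluo-8.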
Active calls of the source: *; i = inactive; / = no result given. Compounds with a hit are over-represented: about 2.1% of the library has one in this group of screens.

SMILES	CRFBP-R2 block	CRFR2-BP ag	IMP-1 inhibitor	TRPML3 agonist	VIM-2 inhibitor	zfTRPN1 agonist
Cc1ccc(S(=O)(=O)NCC(c2cccnc2)N2CCc3ccccc32)cc1 (stereo not drawn)	4	0	1	/	-1	/
N#Cc1cccc(NC(=O)CN2C(=O)NC(Cc3ccccc3)C2=O)c1 (stereo not drawn)	6	-3	-3	1	-3	-2
C=CCN(CC=C)C(=O)COn1nnc2ccc(S(=O)(=O)N3CCOCC3)cc21	1	3	/	/	/	/
CCOc1cc(N2CCOCC2)c(OCC)cc1NS(=O)(=O)c1ccc2c(c1)CC(=O)N2	-13	0	/	/	/	/
Cc1c(O)ccc2c3c(c(=O)oc12)CCCC3	16	6	-5	0	10*	-2
CCOC(=O)c1c(C)[nH]c(O)c1C=Nc1ccc(Cl)cc1	-33	18	-2	1	-1	1
CCOC(=O)c1cc(-c2ccc(/C=C3/C(=O)N(c4ccc(C(=O)O)cc4)N=C3C)o2)ccc1Cl	13	7	-4	/	-4	/
CCCCCN(C(=O)CCC(=O)OCC(=O)c1c(C)cc(C)cc1C)c1c(N)n(CCCC)c(=O)[nH]c1=O	52*	-1	/	/	/	/
Cc1ccc2nc(/C(C#N)=C/c3ccc(-c4ccccc4C(=O)O)o3)[nH]c2c1	-41	65*	-2	/	3	/
O=[n+]1c2c(n([O-])c3cc(F)c(N4CCCC4)cc31)CCCC2	-20	55*	-1	4	0	8
O=C(c1ccc([N+](=O)[O-])cc1)N(Cc1ccc(Cl)cc1)N1C(=O)CCCC1=O	-42	157*	-2	87*	-2	27*
Cn1cc(SCC(=O)N2CCCc3ccccc32)c2ccccc21	-9	-2	6.9*	-1	0	-2
Cc1cccn2c(=O)c(C=O)c(NCc3ccccc3)nc12	-7	-5	0	1	-1	1
Nc1ccc(-c2c3ccc(=O)cc-3oc3cc(O)ccc23)c(C(=O)O)c1	-169	232*	/	/	/	/
Cc1cccc(C(=O)NNC(=S)NC(=O)c2ccccc2)c1	-25	149*	/	/	/	/
CC(=O)C1CCC2C3CC=C4N(C)C(=O)CCC4(C)C3CCC12C (stereo not drawn)	-6	5	/	/	/	/
COc1ccc(Cl)cc1Nc1nc(-c2sc(NC(=O)C(C)(C)C)nc2C)cs1	-6	1	18*	1	-1	1
O=C1N/C(=N/O)S/C1=C/c1cccc([N+](=O)[O-])c1	17	-2	-4	1	-3	1
COC(=O)c1cc(OC)c(OC)cc1NC(=O)c1ccco1	76*	1	-3	0	8.9*	0
O=C(NCc1cccc(Cl)c1)C1CCC(=O)N(CC2CCCCC2)C1 (stereo not drawn)	86*	-4	0	/	1	/
CCN(CC)CCCNc1cc(C)c(C#N)c2nc3ccccc3n12	-8	0	/	/	/	/
CC1=Nc2ccccc2/C1=C/c1sc(=S)n(-c2cccc(C(=O)O)c2)c1O	-35	47	-2	18*	-1	20*
N=c1oc2c3c4c(cc2cc1C(=O)Nc1ccccc1)CCCN4CCC3	-317	271*	0	1	4	3
CCN(CC)c1ccc2cc(S(=O)(=O)c3ccc(C)cc3)c(=O)oc2c1	-157	147*	-4	0	1	1
COC(=O)c1c(NC(=O)CN2CCC3(O)CCCCC3C2c2ccccc2OC)sc(C)c1C (stereo not drawn)	-80	53*	0	0	1	-1
SMILES	CRFBP-R2 block	CRFR2-BP ag	IMP-1 inhibitor	TRPML3 agonist	VIM-2 inhibitor	zfTRPN1 agonist
C/C(=N\NC(=O)C(N)=O)c1cccc([N+](=O)[O-])c1	5	-2	15*	0	-2	2
CCC1CCCCN1CCCNC(=O)c1ccc(CS(=O)(=O)c2ccccc2OC)o1 (stereo not drawn)	-14	-1	-3	/	-2	/
CC(C)N1CC=C2C(C#N)=C(N)C(C#N)(C#N)C(c3ccccc3)C2C1 (stereo not drawn)	-27	90*	0	1	0	4
Nc1cc2c(cc1Cl)-c1ccc(Cl)cc1C2=O	0	-1	/	/	/	/
CCOC(=O)C1CCN(C(=O)c2ccc(S(=O)(=O)Nc3ccccc3Cl)cc2)CC1	-1	1	/	/	/	/
COc1ccc(NC(=O)c2c(N)cnn2C)cc1	-3	-1	-4	/	-2	/
CCOC(=O)/C=c1\s/c(=C\c2c(OCC)ccc3ccccc23)c(=O)n1CC(=O)NCC1CCCO1 (stereo not drawn)	-28	4	-4	0	-1	-2
CC(C)(C)c1ccc(C(=O)NCCNC(=O)c2ccco2)cc1	-5	0	-1	/	0	/
CC(=O)c1c2c3c(c(Br)ccc3n(C)c1=O)C(=O)c1ccccc1-2	12	6	6.7*	/	31*	/
O=C(/C=C/Nc1ccc(OC(F)(F)F)cc1)C(F)(F)F	14	0	-2	1	-3	0
COc1ccc(OC)c2c1sc(=NC(=O)C1COc3ccccc3O1)n2C (stereo not drawn)	82*	5	-1	0	-2	2
O=C(O)C1CCN(C(=O)COc2ccc3c4c(c(=O)oc3c2)CCCC4)CC1	11	0	0	/	0	/
FC(F)(F)c1ccccc1CNCc1ccc2c(c1)OCO2	4	-5	1	/	-2	/
CC(=O)n1cc([C@@H]2C=C(C(=O)O)O[C@H](OCc3ccc(CO)cc3)C2)c2ccccc21	5	-4	-1	0	8.8*	0
O=C(CSc1ccccc1F)NCC(c1ccco1)N1CCCCC1 (stereo not drawn)	2	-1	/	/	/	/
COc1ccc(OC)c2sc(N(CCN(C)C)C(=O)c3ccc4ccccc4c3)nc12	0	-1	-2	/	1	/
O=C(NCCN1CCN(C(=O)NC2CCCCC2)CC1)NC1CCCCC1	67*	2	-1	0	2	1
O=C(C1=NN(c2ccccc2)C2C(=O)N(c3cccc(Cl)c3)C(=O)C12)c1ccccc1 (stereo not drawn)	-137	116*	-2	2	1	3
Cc1csc(NC(=O)Cc2ccc(Br)cc2)n1	63*	3	-3	/	-5	/
